Test results from ChEMBL document CHEMBL1125819, “Novel benzamides as selective and potent gastrokinetic agents. 2. Synthesis and structure-activity relationships of 4-amino-5-chloro-2-ethoxy-N-[[4-(4-fluorobenzyl)-2- morpholinyl]methyl] benzamide citrate (AS-4370) and related compounds” (J Med Chem, 1991).

Assays:
Rattus norvegicus = assay: Gastric emptying of phenol red semisolid meal in rats at dose of 2.0 mg/kg, administered perorally.; format: functional; conditions: route oral
Canis familiaris [1] = assay: Compound was tested for anti-apomorphine effect in 3 dogs and the vomiting frequency expressed at a dose of 0.2 mg/kg perorally.; format: functional, Canis lupus familiaris; conditions: route oral
Procedure, shortened: (§1)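 Dogs received oral test article, then were challenged with apomorphine, and vomiting frequency was counted; saline controls were run. ED50 with 95% confidence limits was derived by probit analysis. Significance versus control was tested by Student's t test.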

Canis familiaris [2] = assay: Compound was tested for anti-apomorphine effect in 3 dogs and the vomiting frequency expressed at a dose of 1.0 mg/kg perorally.; format: functional, Canis lupus familiaris; conditions: route oral; procedure, shortened: as §1
[3] = biological target: Serotonin 1 (5-HT1) receptor (Rattus norvegicus, UniProt P28564+P30940+P19327+P28565); assay: Inhibitory activity against 5-hydroxytryptamine 1 receptor by 3H ligand binding experiments.; format: protein assay
Procedure, shortened: (§2)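 Competition binding on rat brain synaptic membranes at 10 mg wet tissue per assay, with compounds at 0.01–1000 μM. Radioligand and tissue: S1, [3H]serotonin, frontal cortex; S2, [3H]spiperone, frontal cortex; α1, [3H]WB-4101, whole brain; α2, [3H]clonidine, whole brain. Assays ended by rapid filtration and scintillation counting. IC50 was derived by probit analysis.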

Canis familiaris [4] = species: Canis familiaris; assay: Effective dose required to inhibit 50% of apomorphine effect(95% confidence limits); format: functional; conditions: Canis lupus familiaris
Procedure, shortened: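 Dogs were given the test drug orally, with saline controls, and then challenged with apomorphine. Vomiting frequency was counted in groups of 2–8 dogs per dose. ED50 and its 95% confidence limits were obtained by probit analysis. Significance against controls used Student's t test.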

[5] = biological target: T1, Adrenergic receptor alpha-1 (Rattus norvegicus, UniProt P15823+P23944+P43140); assay: Inhibitory activity against Alpha-1 adrenergic receptor by 3H ligand binding experiments.; format: protein assay; procedure, shortened: as §2
T1 sequence (P15823 whole entry): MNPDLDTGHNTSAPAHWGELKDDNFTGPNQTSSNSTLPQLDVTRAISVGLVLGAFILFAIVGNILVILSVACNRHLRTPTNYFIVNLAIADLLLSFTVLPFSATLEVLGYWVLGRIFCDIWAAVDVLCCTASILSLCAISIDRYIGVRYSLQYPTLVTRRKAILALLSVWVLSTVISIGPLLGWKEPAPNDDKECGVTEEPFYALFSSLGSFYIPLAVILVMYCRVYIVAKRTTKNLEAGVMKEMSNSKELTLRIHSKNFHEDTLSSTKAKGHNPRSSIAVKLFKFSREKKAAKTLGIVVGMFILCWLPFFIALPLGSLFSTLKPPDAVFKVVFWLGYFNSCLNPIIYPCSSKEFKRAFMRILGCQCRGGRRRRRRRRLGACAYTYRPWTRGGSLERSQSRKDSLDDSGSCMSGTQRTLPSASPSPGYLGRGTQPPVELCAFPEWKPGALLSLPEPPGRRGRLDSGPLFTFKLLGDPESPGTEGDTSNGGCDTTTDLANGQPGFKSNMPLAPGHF
T1 sequence (P23944 whole entry): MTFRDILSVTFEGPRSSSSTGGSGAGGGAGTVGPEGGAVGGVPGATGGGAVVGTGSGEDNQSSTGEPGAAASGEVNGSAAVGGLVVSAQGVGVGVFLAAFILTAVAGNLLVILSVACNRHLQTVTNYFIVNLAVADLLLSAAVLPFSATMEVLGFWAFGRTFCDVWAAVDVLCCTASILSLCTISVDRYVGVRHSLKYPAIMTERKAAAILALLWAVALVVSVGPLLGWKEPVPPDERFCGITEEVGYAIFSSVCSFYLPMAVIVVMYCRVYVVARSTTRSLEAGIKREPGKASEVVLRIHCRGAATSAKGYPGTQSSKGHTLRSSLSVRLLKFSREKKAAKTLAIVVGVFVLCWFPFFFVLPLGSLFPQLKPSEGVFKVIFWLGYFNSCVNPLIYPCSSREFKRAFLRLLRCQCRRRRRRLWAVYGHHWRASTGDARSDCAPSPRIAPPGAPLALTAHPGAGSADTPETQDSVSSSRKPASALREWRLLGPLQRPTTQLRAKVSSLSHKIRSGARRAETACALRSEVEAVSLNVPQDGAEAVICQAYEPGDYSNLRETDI
T1 sequence (P43140 whole entry): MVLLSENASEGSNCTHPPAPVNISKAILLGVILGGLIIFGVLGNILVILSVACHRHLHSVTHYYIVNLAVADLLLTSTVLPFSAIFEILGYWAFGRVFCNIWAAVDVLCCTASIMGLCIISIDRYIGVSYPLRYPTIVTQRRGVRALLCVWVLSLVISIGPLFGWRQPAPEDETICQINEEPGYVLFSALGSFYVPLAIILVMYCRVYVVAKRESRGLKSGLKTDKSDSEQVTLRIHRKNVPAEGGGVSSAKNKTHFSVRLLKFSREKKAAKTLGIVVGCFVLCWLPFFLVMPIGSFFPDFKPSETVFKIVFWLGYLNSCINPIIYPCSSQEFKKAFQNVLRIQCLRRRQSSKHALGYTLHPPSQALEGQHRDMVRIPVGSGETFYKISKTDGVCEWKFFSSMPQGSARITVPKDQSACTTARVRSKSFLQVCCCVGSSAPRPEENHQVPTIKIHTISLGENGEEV

Canis familiaris [6] = assay: Compound was tested for anti-apomorphine effect in 3 dogs and the vomiting frequency expressed at a dose of 2.0 mg/kg perorally.; format: functional, Canis lupus familiaris; conditions: route oral; procedure, shortened: as §1
Canis familiaris [7] = assay: Compound was tested for anti-apomorphine effect in 3 dogs and the vomiting frequency expressed at a dose of 0.5 mg/kg perorally.; format: functional, Canis lupus familiaris; conditions: route oral; procedure, shortened: as §1
[8] = biological target: T2, Adrenergic receptor alpha-2 (Rattus norvegicus, UniProt P22086+P19328+P22909); assay: Inhibitory activity against alpha-2 adrenergic receptor by 3H ligand binding experiments.; format: protein assay
T2 sequence (P22086 whole entry): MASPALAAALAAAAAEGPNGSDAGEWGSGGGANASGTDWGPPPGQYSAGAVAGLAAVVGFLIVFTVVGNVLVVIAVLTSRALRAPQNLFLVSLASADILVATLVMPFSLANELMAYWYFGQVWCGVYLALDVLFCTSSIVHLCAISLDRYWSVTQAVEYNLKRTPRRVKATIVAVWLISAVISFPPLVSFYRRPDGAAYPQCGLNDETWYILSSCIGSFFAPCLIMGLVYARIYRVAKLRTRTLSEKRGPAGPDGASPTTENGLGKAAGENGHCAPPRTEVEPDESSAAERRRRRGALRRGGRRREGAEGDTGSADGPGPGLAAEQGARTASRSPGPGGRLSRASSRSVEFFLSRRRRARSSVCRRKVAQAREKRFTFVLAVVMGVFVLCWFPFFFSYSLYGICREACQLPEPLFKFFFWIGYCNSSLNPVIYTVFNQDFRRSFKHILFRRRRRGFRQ
T2 sequence (P19328 whole entry): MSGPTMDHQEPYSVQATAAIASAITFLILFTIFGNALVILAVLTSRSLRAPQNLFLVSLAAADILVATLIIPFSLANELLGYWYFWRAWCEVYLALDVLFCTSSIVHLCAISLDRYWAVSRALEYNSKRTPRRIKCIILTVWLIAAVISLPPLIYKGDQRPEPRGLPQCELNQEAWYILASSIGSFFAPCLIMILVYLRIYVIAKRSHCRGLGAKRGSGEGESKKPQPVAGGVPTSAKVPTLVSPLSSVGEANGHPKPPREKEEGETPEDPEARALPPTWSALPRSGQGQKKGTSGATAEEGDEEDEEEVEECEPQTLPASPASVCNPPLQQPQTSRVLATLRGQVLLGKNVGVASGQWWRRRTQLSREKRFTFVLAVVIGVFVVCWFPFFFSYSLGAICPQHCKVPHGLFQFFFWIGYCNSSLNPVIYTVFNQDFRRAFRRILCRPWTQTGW
T2 sequence (P22909 whole entry): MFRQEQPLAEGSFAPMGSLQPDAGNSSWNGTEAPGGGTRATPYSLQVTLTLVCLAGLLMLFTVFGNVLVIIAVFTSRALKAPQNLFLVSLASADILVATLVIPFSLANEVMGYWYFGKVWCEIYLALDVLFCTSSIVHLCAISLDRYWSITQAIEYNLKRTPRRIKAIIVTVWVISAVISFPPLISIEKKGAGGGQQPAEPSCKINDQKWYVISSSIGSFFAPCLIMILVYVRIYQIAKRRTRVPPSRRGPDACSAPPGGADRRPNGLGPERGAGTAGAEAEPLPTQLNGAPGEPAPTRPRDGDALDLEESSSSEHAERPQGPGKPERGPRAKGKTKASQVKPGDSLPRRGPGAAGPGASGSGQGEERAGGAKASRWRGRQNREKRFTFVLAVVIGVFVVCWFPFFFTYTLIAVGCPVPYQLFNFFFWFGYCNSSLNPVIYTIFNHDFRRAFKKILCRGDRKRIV

IC50 [3]: 7.8 µM | IC50 [5]: 32.8 µM | IC50 [8]: 7.7 µM
SMILES: CCN(CC)CCNC(=O)c1cc(Cl)c(N)cc1OC [METOCLOPRAMIDE]
GE (Rattus norvegicus): 21% | Vomiting frequency (Canis familiaris [1]): 7.7 | Vomiting frequency (Canis familiaris [2]): 1.3 | ED50 (Canis familiaris [4]): 0.45 mg/kg | Vomiting frequency (Canis familiaris [6]): 0.3 | Vomiting frequency (Canis familiaris [7]): 4
